{"data": "Published values gathered from unrelated publications", "Mapk1": "Mitogen-activated protein kinase 1 (Mapk1, Mus musculus, UniProt P63085)", "PARP3": "Protein mono-ADP-ribosyltransferase PARP3 (PARP3, Homo sapiens, UniProt Q9Y6F1)", "MMP1": "Interstitial collagenase (MMP1, Homo sapiens, UniProt P03956)", "ADRA1B": "Alpha-1B adrenergic receptor (ADRA1B, Homo sapiens, UniProt P35368)", "note": "Each line is one published result; the experiments were not run side by side."}
{"Structure (SMILES)": "Cn1cnc(Br)c1C1=CN(c2ncnc3[nH]cnc23)CCS1", "target": "Myosin-IIIa (MYO3A, Homo sapiens, UniProt Q8NEV4)", "assay": "enzyme activity, inhibitor, radiometric", "setting": "2 µM", "inhibition": "29.9%"}
{"Structure (SMILES)": "Ic1cccc2cnccc12", "target": "ADP-ribosyl cyclase/cyclic ADP-ribose hydrolase 1 (CD38, Homo sapiens, UniProt P28907)", "assay": "enzyme activity, inhibitor", "setting": "10 µM", "inhibition": "0%"}
{"Structure (SMILES)": "Cc1ccc(Nc2nccc(N(C)c3ccc4c(C)n(C)nc4c3)n2)cc1S(N)(=O)=O", "target": "Mapk1", "assay": "enzyme activity, inhibitor", "setting": "0.3 µM", "inhibition": "-2%"}
{"Structure (SMILES)": "O=C1CCNC(=O)c2cc(Cl)c(Cl)cc21", "target": "PARP3", "assay": "enzyme activity, inhibitor", "setting": "10 µM", "inhibition": "85%"}
{"Structure (SMILES)": "O=C1C=Cc2occ(C(=O)c3ccccc3)c2C1=O", "target": "MMP1", "assay": "enzyme activity, inhibitor", "setting": "100 µM", "inhibition": "≤ 0%"}
{"Structure (SMILES)": "COc1cc2c(cc1OC)-c1nnnn1CCC2", "target": "PARP3", "assay": "enzyme activity, inhibitor", "setting": "10 µM", "inhibition": "45%"}
{"Structure (SMILES)": "COc1ccc2c(c1)C(CC(=O)O)=C/C2=C\\c1ccc(SC)cc1", "target": "Prostaglandin G/H synthase 2 (Ptgs2, Mus musculus, UniProt Q05769)", "assay": "enzyme activity, inhibitor", "setting": "4 µM", "inhibition": "8%"}
{"Structure (SMILES)": "Nc1ccc2c(c1)CCCn1nnnc1-2", "target": "PARP3", "assay": "enzyme activity, inhibitor", "setting": "10 µM", "inhibition": "0%"}
{"Structure (SMILES)": "CCN(CC)CCNC(=O)c1c(C)[nH]c(/C=C2\\C(=O)Nc3ccc(F)cc32)c1C", "target": "Mapk1", "assay": "enzyme activity, inhibitor", "setting": "0.3 µM", "inhibition": "-16%"}
{"Structure (SMILES)": "CC/C(=N\\NC(=O)C(C)Nc1ccccc1)c1ccc(O)c(C)c1O (stereo not drawn)", "target": "cAMP-dependent protein kinase catalytic subunit gamma (PRKACG, Homo sapiens, UniProt P22612)", "assay": "enzyme activity, inhibitor", "setting": "0.1 µM", "inhibition": "34.9%"}
{"Structure (SMILES)": "CN(C)C1CCN(CC#Cc2nn(C3CCCC3)c3nc(NCc4ccccc4)ncc23)C1 (stereo not drawn)", "target": "Interleukin-1 receptor-associated kinase 1 (IRAK1, Homo sapiens, UniProt P51617)", "assay": "enzyme activity, inhibitor, FRET", "setting": "1 µM", "inhibition": "13%"}
{"Structure (SMILES)": "CCN1CCN(Cc2ccc(NC(=O)c3ccc(C)c(Oc4ccnc5[nH]ccc45)c3)cc2C(F)(F)F)CC1", "target": "Microtubule-associated serine/threonine-protein kinase 4 (MAST4, Homo sapiens, UniProt O15021)", "assay": "target engagement in cells, inhibitor, chemoproteomics", "test system": "Huh-7", "setting": "1 µM", "inhibition": "-11.5%"}
{"Structure (SMILES)": "O=C1CCCc2ccc(F)cc2N1", "target": "PARP3", "assay": "enzyme activity, inhibitor", "setting": "10 µM", "inhibition": "0%"}
{"Structure (SMILES)": "CNC(=O)c1cc2c(Oc3ccc(NC(=O)C4(C(=O)Nc5ccc(F)cc5)CC4)cc3)ccnc2cc1OC", "target": "Hepatocyte growth factor receptor (MET, Homo sapiens, UniProt P08581, Y1230H)", "assay": "enzyme activity, inhibitor, radiometric", "setting": "1 µM", "inhibition": "99%"}
{"Structure (SMILES)": "O=C(O)c1ncccc1O", "target": "MMP1", "assay": "enzyme activity, inhibitor, fluorescence", "setting": "1 mM", "inhibition": "~50%"}
{"Structure (SMILES)": "COc1cc(NC(C)=O)c(Cl)cc1C(=O)Nc1nccs1", "target": "ADRA1B", "assay": "cell-free assay", "setting": "10 µM", "inhibition": "4.3%"}
{"Structure (SMILES)": "CCCNc1nc2ccccc2n1Cc1ccc(Cl)cc1", "target": "ADRA1B", "assay": "ligand displacement", "setting": "10 µM", "inhibition": "16.1%"}
{"Structure (SMILES)": "COc1cc(CCN2CCN(CCCc3ccccc3)CC2)ccc1O", "target": "Sodium-dependent dopamine transporter (Slc6a3, Mus musculus, UniProt Q61327)", "assay": "ligand displacement, radioligand", "setting": "10 µM, cell membranes", "inhibition": "20%"}
